{"source": "paper PMC9064899", "about": "(The FEBS journal, 2021)", "assay_in_all_cases": "Cell-based UBIAD1 functional assay", "key": {"UBIAD1 G177R": {"target": "T1, UBIAD1 G177R (Homo sapiens, UniProt Q9Y5Z9, G177R)", "T1 sequence (Q9Y5Z9 1-338 G177R)": "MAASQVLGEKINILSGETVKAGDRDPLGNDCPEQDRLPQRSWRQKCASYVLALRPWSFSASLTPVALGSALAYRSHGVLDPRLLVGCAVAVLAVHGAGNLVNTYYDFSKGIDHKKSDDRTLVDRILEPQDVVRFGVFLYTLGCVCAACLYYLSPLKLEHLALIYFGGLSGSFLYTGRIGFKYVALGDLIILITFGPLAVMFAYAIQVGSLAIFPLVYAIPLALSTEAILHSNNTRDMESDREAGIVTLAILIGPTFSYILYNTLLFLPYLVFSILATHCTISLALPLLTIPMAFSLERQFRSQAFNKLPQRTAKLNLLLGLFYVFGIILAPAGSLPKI", "how_it_was_run": "(§1)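 Wild-type or mutant human UBIAD1 in pCI-neo was transiently transfected into Ubiad1-knockout FIXgla-PC/HEK293 cells (DMEM/F12, 10% FBS). […] After 24 h, carboxylated FIXgla-PC in the medium was measured by ELISA. Activity was normalized to wild type (100%), and EC50 came from a curve fit. Mean ± SD, n=3 independent experiments.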"}, "UBIAD1 D112G": {"target": "T2, UBIAD1 D112G (Homo sapiens, UniProt Q9Y5Z9, D112G)", "T2 sequence (Q9Y5Z9 1-338 D112G)": "T1 sequence (Q9Y5Z9 1-338 G177R) with D112G, R177G", "how_it_was_run": "as §1"}, "UBIAD1 G186R": {"target": "T3, UBIAD1 G186R (Homo sapiens, UniProt Q9Y5Z9, G186R)", "T3 sequence (Q9Y5Z9 1-338 G186R)": "T1 sequence (Q9Y5Z9 1-338 G177R) with R177G, G186R", "how_it_was_run": "as §1"}, "UBIAD1 K181A": {"target": "T4, UBIAD1 K181A (Homo sapiens, UniProt Q9Y5Z9, K181A)", "T4 sequence (Q9Y5Z9 1-338 K181A)": "T1 sequence (Q9Y5Z9 1-338 G177R) with R177G, K181A", "how_it_was_run": "as §1"}, "UBIAD1 R54A": {"target": "T5, UBIAD1 R54A (Homo sapiens, UniProt Q9Y5Z9, R54A)", "T5 sequence (Q9Y5Z9 1-338 R54A)": "T1 sequence (Q9Y5Z9 1-338 G177R) with R54A, R177G", "how_it_was_run": "as §1"}, "UBIAD1 D236E": {"target": "T6, UBIAD1 D236E (Homo sapiens, UniProt Q9Y5Z9, D236E)", "T6 sequence (Q9Y5Z9 1-338 D236E)": "T1 sequence (Q9Y5Z9 1-338 G177R) with R177G, D236E", "how_it_was_run": "as §1"}, "UBIAD1 D112N": {"target": "T7, UBIAD1 D112N (Homo sapiens, UniProt Q9Y5Z9, D112N)", "T7 sequence (Q9Y5Z9 1-338 D112N)": "T1 sequence (Q9Y5Z9 1-338 G177R) with D112N, R177G", "how_it_was_run": "as §1"}}, "note": "Numbering of substitutions follows the chain as printed."}
{"smiles": "CC1=CC(=O)c2ccccc2C1=O", "note": "[vitamin K3, menadione]", "values": [{"measurement": "EC50", "setting": "UBIAD1 G177R", "result": "3 ± 0.3", "unit": "nM"}, {"measurement": "Vitamin K-dependent carboxylation Activity ± SD", "setting": "UBIAD1 G177R; G177R, 1 μM vitamin K3", "result": "119.8 ± 1.2", "unit": "%"}, {"measurement": "EC50", "setting": "UBIAD1 D112G", "result": "5.1 ± 0.8", "unit": "nM"}, {"measurement": "Vitamin K-dependent carboxylation Activity ± SD", "setting": "UBIAD1 D112G; D112G, 1 μM vitamin K3", "result": "104.8 ± 3", "unit": "%"}, {"measurement": "increase of EC50 value of vitamin K3 vs wild-type", "setting": "UBIAD1 G186R; G186R vs WT", "result": 60, "unit": "fold"}, {"measurement": "Vitamin K-dependent carboxylation Activity ± SD", "setting": "UBIAD1 G186R; G186R, 1 μM vitamin K3", "result": "57.1 ± 1.1", "unit": "%"}, {"measurement": "EC50", "setting": "UBIAD1 K181A", "result": "11.9 ± 0.4", "unit": "nM"}, {"measurement": "Vitamin K-dependent carboxylation Activity ± SD", "setting": "UBIAD1 K181A; K181A, 1 μM vitamin K3", "result": "101.7 ± 3", "unit": "%"}, {"measurement": "EC50", "setting": "UBIAD1 R54A", "result": "84 ± 11.6", "unit": "nM"}, {"measurement": "Vitamin K-dependent carboxylation Activity ± SD", "setting": "UBIAD1 R54A; R54A, 1 μM vitamin K3", "result": "79.8 ± 2.6", "unit": "%"}, {"measurement": "EC50", "setting": "UBIAD1 D236E", "result": "22.6 ± 2.2", "unit": "nM"}, {"measurement": "EC50 value of vitamin K3 lower than that of D236A", "setting": "UBIAD1 D236E; D236E vs D236A", "result": 4, "unit": "fold"}, {"measurement": "increase of EC50 value of vitamin K3 vs wild-type", "setting": "UBIAD1 D236E; D236E vs WT", "result": 6, "unit": "fold"}, {"measurement": "Vitamin K-dependent carboxylation Activity ± SD", "setting": "UBIAD1 D236E; D236E, 1 μM vitamin K3", "result": "107.1 ± 4.9", "unit": "%"}, {"measurement": "EC50", "setting": "UBIAD1 D112N", "result": "6.4 ± 0.6", "unit": "nM"}, {"measurement": "Vitamin K-dependent carboxylation Activity ± SD", "setting": "UBIAD1 D112N; D112N, 1 μM vitamin K3", "result": "109.6 ± 5.2", "unit": "%"}]}
